# ChEMBL document CHEMBL5329172, “Chloroacetamide fragment library screening identifies new scaffolds for covalent inhibition of the TEAD·YAP1 interaction” (RSC Med Chem, 2023)
# Active and inactive are the calls of the source. No cut-off for these calls is given here.
# Assays:
# [1] = target: TEAD3-YAP1 (Homo sapiens) (UniProt P46937+Q99594); assay: Inhibition of TEAD3 (210 to 427 residues) (unknown origin) expressed in Escherichia coli BL21 (DE3) cells/FAM-labelled YAP1 (60 to 99 residues)(unknown origin) protein-protein interaction preincubated for 24 hrs at 4 degree C with compound followed by fluorescent labelled YAP1 addition by fluorescence polarization assay
# TEAD3-YAP1 (Homo sapiens), sequence (P46937 whole entry, looked up, the tested form may be a part): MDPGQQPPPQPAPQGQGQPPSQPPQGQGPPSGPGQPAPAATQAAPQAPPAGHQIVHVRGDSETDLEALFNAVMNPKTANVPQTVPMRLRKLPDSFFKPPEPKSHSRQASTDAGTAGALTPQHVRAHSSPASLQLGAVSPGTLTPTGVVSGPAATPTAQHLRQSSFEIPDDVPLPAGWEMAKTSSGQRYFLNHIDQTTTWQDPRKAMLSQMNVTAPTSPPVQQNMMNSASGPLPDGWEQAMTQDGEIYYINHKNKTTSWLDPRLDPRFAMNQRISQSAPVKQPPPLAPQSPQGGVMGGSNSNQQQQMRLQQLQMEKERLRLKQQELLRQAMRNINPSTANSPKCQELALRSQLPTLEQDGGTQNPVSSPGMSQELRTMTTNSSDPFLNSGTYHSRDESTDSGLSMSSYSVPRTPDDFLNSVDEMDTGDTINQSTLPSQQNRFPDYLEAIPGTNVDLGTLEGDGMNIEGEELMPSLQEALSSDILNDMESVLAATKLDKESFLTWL
# TEAD3-YAP1 (Homo sapiens), sequence (Q99594 whole entry, looked up, the tested form may be a part): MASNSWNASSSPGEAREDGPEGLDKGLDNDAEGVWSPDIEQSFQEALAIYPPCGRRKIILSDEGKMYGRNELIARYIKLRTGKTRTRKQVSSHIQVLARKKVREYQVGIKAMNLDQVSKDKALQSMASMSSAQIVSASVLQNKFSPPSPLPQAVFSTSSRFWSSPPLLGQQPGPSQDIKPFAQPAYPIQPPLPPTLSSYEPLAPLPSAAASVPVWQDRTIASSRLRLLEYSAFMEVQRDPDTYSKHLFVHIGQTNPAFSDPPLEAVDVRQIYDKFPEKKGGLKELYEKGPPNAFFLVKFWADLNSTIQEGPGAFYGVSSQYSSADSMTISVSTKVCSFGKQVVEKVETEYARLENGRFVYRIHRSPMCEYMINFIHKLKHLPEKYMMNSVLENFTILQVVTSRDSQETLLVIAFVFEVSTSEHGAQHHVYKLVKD
# Method in brief: (§1)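 FP: 64 nM TEAD4, TEAD4C367S, TEAD2 or TEAD3, or 250 nM TEAD1, was preincubated with compound for 24 h at 4 °C in PBS with 0.01% Triton X-100. FAM-YAP1 60–99 peptide (disulfide-crosslinked) was then added at 16 nM final. Polarization was read at ex 485/em 535 nm. Percent inhibition was taken relative to no-compound and no-protein controls. The single-point primary screen used 50 μM.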
# [2] = target: T1, YAP1-TEAD4 (Homo sapiens) (UniProt P46937+Q15561); assay: Inhibition of GST-tagged TEAD4 (217 to 434 residues) (unknown origin) expressed in Escherichia coli BL21 (DE3) cells/FAM-labelled YAP1 (60 to 99 residues)(unknown origin) protein-protein interaction assessed as maximum inhibition at 50 uM preincubated for 24 hrs at 4 degree C with TEAD4 followed by fluorescent labelled YAP1 addition by fluorescence polarization assay; method in brief: as §1
# TEAD2-YAP1 = TEAD2-YAP1 (Homo sapiens, UniProt Q15562); assay: (§2) Inhibition of TEAD2 (217 to 447 residues) (unknown origin) expressed in Escherichia coli BL21 (DE3) cells/FAM-labelled YAP1 (60 to 99 residues)(unknown origin) protein-protein interaction preincubated for 24 hrs at 4 degree C with compound followed by fluorescent labelled YAP1 addition by fluorescence polarization assay; method in brief: as §1
# TEAD2-YAP1, sequence (P46937 whole entry, the tested form may be a part): as the sequence (P46937 whole entry, looked up, the tested form may be a part) above
# TEAD2-YAP1, sequence (Q15562 whole entry, the tested form may be a part): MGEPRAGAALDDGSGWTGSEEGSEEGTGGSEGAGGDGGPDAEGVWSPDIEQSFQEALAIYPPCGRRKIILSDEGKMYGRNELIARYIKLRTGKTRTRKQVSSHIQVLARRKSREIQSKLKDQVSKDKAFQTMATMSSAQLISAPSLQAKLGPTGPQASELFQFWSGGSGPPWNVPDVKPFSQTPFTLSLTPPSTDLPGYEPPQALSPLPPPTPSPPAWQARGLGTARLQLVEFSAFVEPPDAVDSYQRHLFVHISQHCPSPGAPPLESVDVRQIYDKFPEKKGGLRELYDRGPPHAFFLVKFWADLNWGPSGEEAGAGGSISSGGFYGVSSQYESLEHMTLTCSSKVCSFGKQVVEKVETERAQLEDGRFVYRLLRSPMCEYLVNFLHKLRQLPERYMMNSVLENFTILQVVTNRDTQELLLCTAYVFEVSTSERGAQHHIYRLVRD
# [3] = target: T2, Transcriptional coactivator YAP1/Transcriptional enhancer factor TEF-1 (Homo sapiens) (UniProt P46937+P28347); assay: Covalent inhibition of TEAD1 (209 to 426 residues) (unknown origin) expressed in Escherichia coli BL21 (DE3) cells/FAM-labelled YAP1 (60 to 99 residues)(unknown origin) protein-protein interaction assessed as protein-compound adduct formation at 100 uM incubated for 24 hrs at 4 degree C followed by mass spectrometry analysis
# T2 sequence (P28347 whole entry, looked up, the tested form may be a part): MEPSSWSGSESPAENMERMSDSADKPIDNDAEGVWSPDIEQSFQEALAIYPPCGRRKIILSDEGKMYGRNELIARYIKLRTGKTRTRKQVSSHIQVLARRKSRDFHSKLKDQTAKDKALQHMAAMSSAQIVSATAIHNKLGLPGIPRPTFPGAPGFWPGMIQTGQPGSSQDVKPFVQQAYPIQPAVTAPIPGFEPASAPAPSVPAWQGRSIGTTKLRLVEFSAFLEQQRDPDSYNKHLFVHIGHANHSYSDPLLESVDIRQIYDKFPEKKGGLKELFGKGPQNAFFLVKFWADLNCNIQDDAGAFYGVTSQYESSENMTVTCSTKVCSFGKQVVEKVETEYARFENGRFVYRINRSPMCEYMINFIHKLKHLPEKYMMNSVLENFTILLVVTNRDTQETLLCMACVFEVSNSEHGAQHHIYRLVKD
# T2 sequence (P46937 whole entry, looked up, the tested form may be a part): as the sequence (P46937 whole entry, looked up, the tested form may be a part) above
# Method in brief: (§3)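 Intact-protein MS: 2.5 μM protein (TEAD4 217–434 with GST cleaved, TEAD4C367S, TEAD1 209–426, TEAD2 217–447 or TEAD3 210–427) incubated with 100 μM compound in PBS for 24 h at 4 °C. Samples were centrifuged to remove precipitate, desalted on a C3 reverse-phase column with a water/acetonitrile 0.1% formic acid gradient, and masses were read by Q-TOF. Adduct peaks were reported as percent.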
# [4] = target: T1, YAP1-TEAD4 (Homo sapiens); assay: Covalent inhibition of GST-tagged TEAD4 (217 to 434 residues) (unknown origin) expressed in Escherichia coli BL21 (DE3) cells/FAM-labelled YAP1 (60 to 99 residues)(unknown origin) protein-protein interaction assessed as protein-compound adduct formation by second order rate constant, kinact/ki ratio at 100 uM incubated for 0.5 to 6 hrs at 4 degree C followed by mass spectrometry analysis; conditions: time 0.5-6 hrs
# Method in brief: (§4)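 Kinetics by MS: 2.5 μM TEAD4 was incubated at 4 °C with 3.1–100 μM compound. Aliquots were quenched with 0.1 M formic acid at set times from 0.5 h upward and analysed by whole-protein MS. Adduct relative to unreacted protein was fit to 100×(1−e^(−kobs·t)) to give kobs. kobs versus concentration was fit hyperbolically for kinact and KI, or linearly for kinact/KI where no plateau was reached.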
# YAP1-TEAD4 [5] = target: T3, YAP1-TEAD4 (Homo sapiens, UniProt Q15561); assay: Inhibition of GST-tagged TEAD4 (217 to 434 residues) (unknown origin) expressed in Escherichia coli BL21 (DE3) cells/FAM-labelled YAP1 (60 to 99 residues)(unknown origin) protein-protein interaction preincubated for 24 hrs at 4 degree C with TEAD4 followed by fluorescent labelled YAP1 addition by fluorescence polarization assay; method in brief: as §1
# T3 sequence (P46937 whole entry, the tested form may be a part): as the sequence (P46937 whole entry, looked up, the tested form may be a part) above
# T3 sequence (Q15561 whole entry, the tested form may be a part): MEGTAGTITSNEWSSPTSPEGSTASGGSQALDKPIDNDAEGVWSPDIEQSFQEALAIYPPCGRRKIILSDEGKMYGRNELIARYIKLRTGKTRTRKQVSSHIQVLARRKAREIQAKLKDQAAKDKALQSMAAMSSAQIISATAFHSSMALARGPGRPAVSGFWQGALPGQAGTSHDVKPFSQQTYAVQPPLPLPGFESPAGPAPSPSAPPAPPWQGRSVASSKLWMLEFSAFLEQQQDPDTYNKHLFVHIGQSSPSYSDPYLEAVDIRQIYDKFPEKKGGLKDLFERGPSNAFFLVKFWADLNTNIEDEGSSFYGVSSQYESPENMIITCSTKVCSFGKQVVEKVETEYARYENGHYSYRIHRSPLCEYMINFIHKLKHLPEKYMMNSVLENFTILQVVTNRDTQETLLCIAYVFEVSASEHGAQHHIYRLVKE
# [6] = target: Transcriptional coactivator YAP1/Transcriptional enhancer factor TEF-1 (Homo sapiens, UniProt P28347); assay: (§5) Inhibition of TEAD1 (209 to 426 residues) (unknown origin) expressed in Escherichia coli BL21 (DE3) cells/FAM-labelled YAP1 (60 to 99 residues)(unknown origin) protein-protein interaction preincubated for 24 hrs at 4 degree C with compound followed by fluorescent labelled YAP1 addition by fluorescence polarization assay; method in brief: as §1
# Transcriptional coactivator YAP1/Transcriptional enhancer factor TEF-1, sequence (P46937 whole entry, the tested form may be a part): as the sequence (P46937 whole entry, looked up, the tested form may be a part) above
# Transcriptional coactivator YAP1/Transcriptional enhancer factor TEF-1, sequence (P28347 whole entry, the tested form may be a part): as the sequence (P28347 whole entry, looked up, the tested form may be a part) above
# Homo sapiens [7] = species on record: Homo sapiens; assay: Covalent inhibition of GST-tagged TEAD4 C367S mutant (unknown origin) expressed in Escherichia coli BL21 (DE3)/FAM-labelled YAP1 (60 to 99 residues)(unknown origin) protein-protein interaction assessed as protein-compound adduct formation at 100 uM incubated for 24 hrs at 4 degree C followed by mass spectrometry analysis; method in brief: as §3
# [8] = target: T1, YAP1-TEAD4 (Homo sapiens); assay: Covalent inhibition of GST-tagged TEAD4 (217 to 434 residues) (unknown origin) expressed in Escherichia coli BL21 (DE3) cells/FAM-labelled YAP1 (60 to 99 residues)(unknown origin) protein-protein interaction assessed as second protein-compound adduct formation at 100 uM incubated for 24 hrs at 4 degree C followed by mass spectrometry analysis; method in brief: as §3
# S2 = assay: Inhibition of uPAR (unknown origin) expressed in S2 cells/FAM-labelled alpha-helical peptide AE-147 (unknown origin) protein-protein interaction preincubated for 24 hrs at 4 degree C with uPAR followed by fluorescent labelled AE-147 addition by fluorescence polarization assay; conditions: Homo sapiens
# Method in brief: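 Counter-screen FP: 250 nM uPAR lacking the GPI anchor (from S2 cells) was preincubated with compound for 24 h at 4 °C in PBS with 0.01% Triton X-100. AE-147-FAM peptide was then added at 100 nM final and polarization read at ex 485/em 535 nm.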
# Homo sapiens [9] = species on record: Homo sapiens; assay: (§6) Inhibition of GST-tagged TEAD4 C367S mutant (unknown origin) expressed in Escherichia coli BL21 (DE3) cells/FAM-labelled YAP1 (60 to 99 residues)(unknown origin) protein-protein interaction preincubated for 24 hrs at 4 degree C with TEAD4 C367S mutant followed by fluorescent labelled YAP1 addition by fluorescence polarization assay; method in brief: as §1
# [10] = target: T1, YAP1-TEAD4 (Homo sapiens); assay: Covalent inhibition of GST-tagged TEAD4 (217 to 434 residues) (unknown origin) expressed in Escherichia coli BL21 (DE3) cells/FAM-labelled YAP1 (60 to 99 residues)(unknown origin) protein-protein interaction assessed as additional protein-compound adduct formation at 100 uM incubated for 24 hrs at 4 degree C followed by mass spectrometry analysis; method in brief: as §3
# [11] = target: T1, YAP1-TEAD4 (Homo sapiens); assay: Covalent inhibition of GST-tagged TEAD4 (217 to 434 residues) (unknown origin) expressed in Escherichia coli BL21 (DE3) cells/FAM-labelled YAP1 (60 to 99 residues)(unknown origin) protein-protein interaction assessed as protein-compound adduct formation at 100 uM incubated for 24 hrs at 4 degree C followed by mass spectrometry analysis; method in brief: as §3
# [12] = target: T2, Transcriptional coactivator YAP1/Transcriptional enhancer factor TEF-1 (Homo sapiens); assay: Inhibition of TEAD1 (209 to 426 residues) (unknown origin) expressed in Escherichia coli BL21 (DE3) cells/FAM-labelled YAP1 (60 to 99 residues)(unknown origin) protein-protein interaction assessed as maximum inhibition at 50 uM preincubated for 24 hrs at 4 degree C with compound followed by fluorescent labelled YAP1 addition by fluorescence polarization assay; method in brief: as §1
# YAP1-TEAD4 [13] = target: T3, YAP1-TEAD4; assay: Inhibition of GST-tagged TEAD4 (217 to 434 residues) (unknown origin) expressed in Escherichia coli BL21 (DE3) cells/FAM-labelled YAP1 (60 to 99 residues)(unknown origin) protein-protein interaction preincubated for 0.5 hrs at 4 degree C with TEAD4 followed by fluorescent labelled YAP1 addition by fluorescence polarization assay
# Method in brief: (§7)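 Time-course FP: 64 nM TEAD4 was preincubated with varying compound concentrations for 0.5, 6, 24 or 48 h at 4 °C in PBS with 0.01% Triton X-100. 16 nM FAM-YAP1 60–99 peptide was then added and polarization read at 485/535 nm, n = 2. Inhibition was taken relative to no-compound and no-protein controls.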
# [14] = target: T4, TEAD2-YAP1 (Homo sapiens) (UniProt P46937+Q15562); assay: Inhibition of TEAD2 (217 to 447 residues) (unknown origin) expressed in Escherichia coli BL21 (DE3) cells/FAM-labelled YAP1 (60 to 99 residues)(unknown origin) protein-protein interaction assessed as maximum inhibition at 50 uM preincubated for 24 hrs at 4 degree C with compound followed by fluorescent labelled YAP1 addition by fluorescence polarization assay; method in brief: as §1
# T4 sequence (P46937 whole entry, looked up, the tested form may be a part): as the sequence (P46937 whole entry, looked up, the tested form may be a part) above
# T4 sequence (Q15562 whole entry, looked up, the tested form may be a part): as the sequence (Q15562 whole entry, the tested form may be a part) above
# [15] = target: T1, YAP1-TEAD4 (Homo sapiens); assay: Inhibition of GST-tagged TEAD4 (217 to 434 residues) (unknown origin) expressed in Escherichia coli BL21 (DE3) cells/FAM-labelled YAP1 (60 to 99 residues)(unknown origin) protein-protein interaction assessed maximum inhibition preincubated for 6 hrs at 4 degree C with TEAD4 followed by fluorescent labelled YAP1 addition by fluorescence polarization assay; method in brief: as §7
# YAP1-TEAD4 [16] = target: T3, YAP1-TEAD4; assay: Inhibition of GST-tagged TEAD4 (217 to 434 residues) (unknown origin) expressed in Escherichia coli BL21 (DE3) cells/FAM-labelled YAP1 (60 to 99 residues)(unknown origin) protein-protein interaction preincubated for 6 hrs at 4 degree C with TEAD4 followed by fluorescent labelled YAP1 addition by fluorescence polarization assay; method in brief: as §7
# [17] = target: T1, YAP1-TEAD4 (Homo sapiens); assay: Inhibition of GST-tagged TEAD4 (217 to 434 residues) (unknown origin) expressed in Escherichia coli BL21 (DE3) cells/FAM-labelled YAP1 (60 to 99 residues)(unknown origin) protein-protein interaction assessed maximum inhibition preincubated for 48 hrs at 4 degree C with TEAD4 followed by fluorescent labelled YAP1 addition by fluorescence polarization assay; method in brief: as §7
# YAP1-TEAD4 [18] = target: T3, YAP1-TEAD4; assay: Inhibition of GST-tagged TEAD4 (217 to 434 residues) (unknown origin) expressed in Escherichia coli BL21 (DE3) cells/FAM-labelled YAP1 (60 to 99 residues)(unknown origin) protein-protein interaction preincubated for 48 hrs at 4 degree C with TEAD4 followed by fluorescent labelled YAP1 addition by fluorescence polarization assay; method in brief: as §7
# [19] = target: T1, YAP1-TEAD4 (Homo sapiens); assay: Covalent inhibition of GST-tagged TEAD4 (217 to 434 residues) (unknown origin) expressed in Escherichia coli BL21 (DE3) cells/FAM-labelled YAP1 (60 to 99 residues)(unknown origin) protein-protein interaction assessed as protein-compound adduct formation by measuring reaction half life at 100 uM incubated for 0.5 to 6 hrs at 4 degree C followed by mass spectrometry analysis; conditions: time 0.5-6 hrs; method in brief: as §4
# YAP1-TEAD4 [20] = target: T3, YAP1-TEAD4; assay: Covalent inhibition of GST-tagged TEAD4 (217 to 434 residues) (unknown origin) expressed in Escherichia coli BL21 (DE3) cells/FAM-labelled YAP1 (60 to 99 residues)(unknown origin) protein-protein interaction assessed as protein-compound adduct formation by measuring inhibition constant at 100 uM incubated for 0.5 to 6 hrs at 4 degree C followed by mass spectrometry analysis; method in brief: as §4
# [21] = target: T4, TEAD2-YAP1 (Homo sapiens); assay: as §2; method in brief: as §1
# [22] = target: T2, Transcriptional coactivator YAP1/Transcriptional enhancer factor TEF-1 (Homo sapiens); assay: as §5; method in brief: as §1
# [23] = as §6; parameters: species or system Homo sapiens; method in brief: as §1
SMILES,inhibition [1],Imax [2] [%],IC50 (TEAD2-YAP1) [µM],inhibition [3],Ratio [4] [M⁻¹ s⁻¹],IC50 (YAP1-TEAD4 [5]) [µM],IC50 [6] [µM],inhibition (Homo sapiens [7]),inhibition (S2),inhibition (Homo sapiens [9]),percent protein-compound adduct formation [11] [%],Imax [15] [%],IC50 (YAP1-TEAD4 [16]) [µM],Imax [17] [%],IC50 (YAP1-TEAD4 [18]) [µM],further results
O=C(CCl)NCCSc1ccc(Cl)cc1,inactive,35,86.7,Active,1.6,1.4,182,inactive,,,,,,,,
COc1ccc(CN(C(=O)CCl)C(C(=O)NC2CCCCC2)c2cccs2)cc1 (stereo not given),,67,,,,13,,inactive,inactive,inactive,12,,,,,percent second protein-compound adduct [8]: 20%; percent protein-compound adduct formation [10]: 30%
NC(=O)c1oc2ccccc2c1NC(=O)CCl,inactive,35,254,100%,0.3,0.9,3,inactive,,,,,,,,Imax [12]: 31%; IC50 (YAP1-TEAD4 [13]): 40 µM
CCOc1ccc(S(=O)(=O)N2CCN(C(=O)CCl)CC2)cc1,inactive,44,46.5,Active,2.4,11.1,,,inactive,inactive,100,45,56.3,45,19.4,Imax [14]: 14%
O=C(Nc1ccccc1)C1CCN(C(=O)CCl)CC1,inactive,41,,Active,28.1,22.8,,,inactive,inactive,100,33,38.1,33,4.7,T1/2 [19]: 6 min; Ki (YAP1-TEAD4 [20]): 94 µM; inhibition [21]: inactive; inhibition [22]: inactive
COc1ccccc1CN(C(=O)CCl)C(C(=O)NC1CCCCC1)c1ccncc1 (stereo not given),,100,,,,20.7,,,inactive,,,,,,,IC50 [23]: 27.9 µM
